# Experiments:
# MOLT-4 = experiment: Antiproliferative activity against human MOLT4 cells after 48 hrs by Coulter counting analysis; type: functional, cell-based; details: MOLT-4, 48 h
# FM3A = experiment: Antiproliferative activity against mouse FM3A cells after 48 hrs by Coulter counting analysis; type: functional, cell-based
# HeLa = experiment: Antiproliferative activity against human HeLa cells after 48 hrs by Coulter counting analysis; type: functional, cell-based
# L1210 = experiment: Antiproliferative activity against mouse L1210 cells after 48 hrs by Coulter counting analysis; type: functional, cell-based; details: L1210, 48 h
# CCRF-CEM = experiment: Antiproliferative activity against human CEM cells after 48 hrs by Coulter counting analysis; type: cell-based
# [1] = Solubility of the compound; type: physicochemical
# K562 [2] = experiment: Cell cycle arrest in human K562 cells assessed as accumulation at G0-G1 phase at IC75 after 72 hrs using propidium iodide staining by flow cytometry; type: functional
# How it was run: (§1)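 K562 cells were cultured 72 h with or without compound, then stained with propidium iodide and analysed by flow cytometry. The proportions of cells in sub-G1, G0–G1, S and G2-M were read from DNA histograms and compared with untreated controls.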
# K562 [3] = experiment: Cell cycle arrest in human K562 cells assessed as accumulation at G2-M phase at IC75 after 72 hrs using propidium iodide staining by flow cytometry; type: functional; how it was run: as §1
# K562 [4] = experiment: Cell cycle arrest in human K562 cells assessed as accumulation at subG1 phase at IC75 after 72 hrs using propidium iodide staining by flow cytometry; type: functional; how it was run: as §1
# [5] = Inhibition of bovine brain tubulin polymerization; parameters: species or system Bos taurus
# K562 [6] = experiment: Antiproliferative activity against human K562 cells after 48 hrs by Coulter counting analysis; type: functional, cell-based; details: K562, 48 h
# K562 [7] = experiment: Cell cycle arrest in human K562 cells assessed as accumulation at S phase at IC75 after 72 hrs using propidium iodide staining by flow cytometry; type: functional; how it was run: as §1
# Bos taurus = species: Bos taurus; experiment: Displacement of [3H]colchicine from bovine brain tubulin at 50 uM
Structure (SMILES),IC50 (MOLT-4) [µM],IC50 (FM3A) [µM],IC50 (HeLa) [µM],IC50 (L1210) [µM],IC50 (CCRF-CEM) [µM],solubility [1],Activity (K562 [2]) [%],Activity (K562 [3]) [%],Activity (K562 [4]) [%],IC50 [5] [µM],IC75 (K562 [6]) [µM],Activity (K562 [7]) [%],inhibition (Bos taurus) [%]
C=C(Br)C(=O)Nc1ccc(/C=C/C(=O)c2ccc(Cl)c(Cl)c2)cc1,1.8,3.2,3.2,2.1,1.7,–,–,–,–,–,–,–,–
Nc1ccc(/C=C/C(=O)c2ccc(F)cc2)cc1,12,185,40,123,39,–,–,–,–,–,–,–,–
Nc1ccc(C(=O)/C=C/c2ccccc2)cc1,7.9,34,7.7,14,8.5,–,–,–,–,–,–,–,–
COc1ccc(/C=C/C(=O)c2ccc(N)cc2)cc1,8.6,35,8.7,18,14,–,–,–,–,–,–,–,–
Nc1ccc(/C=C/C(=O)c2cccc3ccccc23)cc1,12,41,18,32,22,–,–,–,–,–,–,–,–
C=C(Br)C(=O)Nc1ccc(C(=O)/C=C/c2cc(OC)c(OC)c(OC)c2)cc1,0.28,1.8,0.42,1.5,0.33,–,–,–,–,–,–,–,–
COc1ccc(/C=C/C(=O)c2ccc(N)cc2)c(OC)c1OC,10,29,8.2,25,9.7,–,–,–,–,–,–,–,–
COc1cccc(C(=O)/C=C/c2ccc(N)cc2)c1,20,43,33,38,26,–,–,–,–,–,–,–,–
C=C(Br)C(=O)Nc1ccc(C(=O)/C=C/c2cccc(OC)c2OC)cc1,0.49,0.55,0.38,1.1,0.71,Insoluble,22.3,14.1,48.4,> 40,0.64,15.2,–
C=C(Br)C(=O)Nc1ccc(C(=O)/C=C/c2ccc(OC)c(OC)c2)cc1,1.8,1.2,0.77,1.3,1.6,–,–,–,–,–,–,–,–
CCOc1ccc(C(=O)/C=C/c2ccc(N)cc2)cc1,11,55,41,21,15,–,–,–,–,–,–,–,–
C=C(Br)C(=O)Nc1ccc(C(=O)/C=C/c2ccc(OC)cc2)cc1,0.61,1,0.31,0.9,1.1,Insoluble,11,9.2,68.2,> 40,1.14,11.6,–
C=C(Br)C(=O)Nc1ccc(/C=C/C(=O)c2ccc(F)cc2)cc1,0.66,1.2,1.4,1.6,1.1,–,–,–,–,–,–,–,–
COc1cccc(/C=C/C(=O)c2ccc(N)cc2)c1,21,45,19,22,23,–,–,–,–,–,–,–,–
COc1ccc(C(=O)/C=C/c2ccc(N)cc2)cc1,19,282,98,160,37,–,–,–,–,–,–,–,–
C=C(Br)C(=O)Nc1ccc(/C=C/C(=O)c2cc(OC)c(OC)c(OC)c2)cc1,0.85,0.95,1.1,0.91,1.1,–,–,–,–,–,–,–,–
C=C(Br)C(=O)Nc1ccc(/C=C/C(=O)c2cccs2)cc1,0.55,0.52,0.34,0.25,0.73,Insoluble,17,17,42.8,> 40,0.82,23.2,–
Nc1ccc(/C=C/C(=O)c2ccc(Br)cc2)cc1,10,120,49,90,14,–,–,–,–,–,–,–,–
C=C(Br)C(=O)O,–,–,–,> 120,–,–,–,–,–,–,–,–,–
C=C(Br)C(=O)Nc1ccc(C(=O)/C=C/c2ccccc2OC)cc1,0.24,0.37,1.3,1.7,0.58,Insoluble,6.4,3.9,83.4,8.3,2.94,6.3,37
COc1cc(C(=O)/C=C/c2ccc(N)cc2)cc(OC)c1OC,1.5,36,1.9,14,2.5,–,–,–,–,–,–,–,–
C=C(Br)C(=O)Nc1ccc(/C=C/C(=O)c2ccc(OC)cc2)cc1,1.3,1.2,1.4,0.98,1.4,–,–,–,–,–,–,–,–

# Source: ChEMBL document CHEMBL1153932, “Hybrid alpha-bromoacryloylamido chalcones. Design, synthesis and biological evaluation” (Bioorg Med Chem Lett, 2009)
